One assay deals with T1, Dihydrofolate reductase (Candida albicans, UniProt P22906).
T1 sequence (P22906 whole entry): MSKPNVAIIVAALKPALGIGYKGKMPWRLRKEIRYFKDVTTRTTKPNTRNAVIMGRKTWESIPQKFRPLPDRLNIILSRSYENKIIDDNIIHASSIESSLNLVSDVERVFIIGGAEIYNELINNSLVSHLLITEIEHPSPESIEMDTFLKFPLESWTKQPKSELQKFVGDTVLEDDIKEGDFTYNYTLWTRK
In words: Inhibitory activity against cell free dihydrofolate reductase (DHFR) from Candida albicans. Particulars: read-out: I50.
Turning to `Nc1ncc(OCc2ccccc2)c(N)n1`, the IC50 is 1.24 µM.
For `Nc1ncc(/C=C/c2ccccc2)c(N)n1`, the IC50 amounted to 5.72 µM.
`Cc1nc(N)nc(N)c1CCc1ccccc1`: the IC50 is 4.2 µM.
Regarding `Cc1nc(N)nc(N)c1OCc1ccc(Cl)c(Cl)c1`, the IC50 came out at 1.34 µM.
As to `COc1cc(Cc2cnc(N)nc2N)cc(OC)c1OCCCNc1ccc(N(C)C)cc1`, the IC50 was 0.97 µM.
Still for that read-out and setting: the figure for `COc1ccc(CCc2cnc(N)nc2N)cc1OC` is 35.4 µM; for `Nc1ncc(OCc2c(Cl)cccc2Cl)c(N)n1` it is 3.1 µM; for `Cc1nc(N)nc(N)c1Cc1ccccc1` it is 1.85 µM.
Take `Nc1ncc(OCc2ccc(Cl)c(Cl)c2)c(N)n1`: the IC50 stood at 3.72 µM.
For `Nc1ncc(NCc2cccc3ccccc23)c(N)n1`, the IC50 worked out at 1.39 µM.
For the compound `Cc1ccc(S(=O)(=O)NCCCCOc2ccc(Cc3cnc(N)nc3N)cc2)cc1`, the IC50 amounted to 0.581 µM.
As to `Nc1ncc(OCc2ccc(OCCCN3C(=O)c4ccccc4C3=O)cc2)c(N)n1`, the IC50 was 0.619 µM.
The same measure, in the same setting: the result for `Nc1ncc(Cc2ccc(OCCCCN3C(=O)c4ccccc4C3=O)cc2)c(N)n1` reads 0.047 µM; that for `COc1ccc(COc2cnc(N)nc2N)cc1`, 26.1 µM; that for `Nc1ncc(CNc2ccccc2)c(N)n1`, 59.4 µM.
With `Cc1nc(N)nc(N)c1CCCc1ccccc1`, the IC50 is 9.9 µM.
Turning to `Nc1ncc(CCc2ccccc2)c(N)n1`, the IC50 worked out at 3.37 µM.
In the case of `Cc1ccc(S(=O)(=O)NCCCOc2ccc(COc3cnc(N)nc3N)cc2)cc1`, the IC50 is 0.435 µM.
`COc1cc(COc2cnc(N)nc2N)ccc1OCCCNS(=O)(=O)c1ccc(C)cc1`: the IC50 is 0.538 µM.
Regarding `COc1ccc(CNc2cnc(N)nc2N)cc1`, the IC50 was found to be 52.3 µM.
Consider `Nc1ncc(NCc2ccc(Cl)c(Cl)c2)c(N)n1`, for which the IC50 was 84.8 µM.
On the same count and under the same terms, the figure for `Nc1ncc(Cc2ccccc2)c(N)n1` is 90.5 µM.
As for `Nc1ncc(Cc2ccc3ccccc3c2)c(N)n1`, the IC50 was 4.77 µM.
For the compound `Nc1ncc(Cc2cccc3ccccc23)c(N)n1`, the IC50 came to 53.5 µM.

Tested on in a further assay: not listed separately
In words: Inhibitory activity against dihydropteroic acid synthase (SYN) from Mycobacterium lufu (DDS sensitive). Conditions: read-out: I50.
Consider `Nc1ccc(S(=O)(=O)c2ccc(Cl)cc2)cc1`, for which the IC50 is 13 µM.

Tested on in a further assay: not listed separately
In words: Inhibitory activity against dihydropteroic acid synthase (SYN) from Mycobacterium lufu (DDS resistant). Conditions: read-out: I50.
Consider `Nc1ccc(S(=O)(=O)c2ccc(Cl)cc2)cc1`, for which the IC50 amounted to 18.7 µM.

A further assay has as its target T2, Dihydrofolate reductase (Rattus norvegicus, UniProt Q920D2).
T2 sequence (Q920D2 whole entry): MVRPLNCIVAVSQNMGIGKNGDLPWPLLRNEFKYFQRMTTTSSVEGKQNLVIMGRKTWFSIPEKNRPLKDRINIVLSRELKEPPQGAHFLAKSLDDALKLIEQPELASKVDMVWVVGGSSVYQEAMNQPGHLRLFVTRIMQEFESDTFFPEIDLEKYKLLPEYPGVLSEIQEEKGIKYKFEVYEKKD
Nature of the assay: Inhibitory activity against cell free dihydrofolate reductase (DHFR) from rat.
Settings: not given
For the compound `Nc1ncc(/C=C/c2ccccc2)c(N)n1`, the I50 came out at 130.6 uM l-1.
Regarding `COc1ccc(CCc2cnc(N)nc2N)cc1OC`, the I50 is recorded as 315.3 uM l-1.
`Nc1ncc(CNc2ccccc2)c(N)n1` came in with an I50 of 133.1 uM l-1.
Same read-out and setting: the figure for `COc1ccc(CNc2cnc(N)nc2N)cc1` is 146.2 uM l-1; for `Nc1ncc(NCc2ccc(Cl)c(Cl)c2)c(N)n1` it is more than 350 uM l-1.
In turn, `Nc1ncc(Cc2ccccc2)c(N)n1` yielded an I50 of 115.3 uM l-1.

Staying with this assay, now noted: read-out: I50.
Turning to `Nc1ncc(OCc2ccccc2)c(N)n1`, the IC50 worked out at 10.1 µM.
As for `Cc1nc(N)nc(N)c1CCc1ccccc1`, the IC50 came out at 12.8 µM.
With `Cc1nc(N)nc(N)c1OCc1ccc(Cl)c(Cl)c1`, the IC50 came to 4.58 µM.
As for `Nc1ncc(OCc2c(Cl)cccc2Cl)c(N)n1`, the IC50 stood at 2.57 µM.
Regarding `Cc1nc(N)nc(N)c1Cc1ccccc1`, the IC50 was 3.36 µM.
In the case of `Nc1ncc(OCc2ccc(Cl)c(Cl)c2)c(N)n1`, the IC50 was found to be 56.7 µM.
Same read-out and setting: the figure for `Nc1ncc(NCc2cccc3ccccc23)c(N)n1` is 5.9 µM.
Take `Cc1ccc(S(=O)(=O)NCCCCOc2ccc(Cc3cnc(N)nc3N)cc2)cc1`: the IC50 was determined as 1.72 µM.
The same measure, in the same setting: the figure for `Nc1ncc(OCc2ccc(OCCCN3C(=O)c4ccccc4C3=O)cc2)c(N)n1` is 15.7 µM; for `Nc1ncc(Cc2ccc(OCCCCN3C(=O)c4ccccc4C3=O)cc2)c(N)n1` it is 3.64 µM; for `COc1ccc(COc2cnc(N)nc2N)cc1` it is 99.7 µM.
Regarding `Cc1nc(N)nc(N)c1CCCc1ccccc1`, the IC50 is 0.82 µM.
As for `Nc1ncc(CCc2ccccc2)c(N)n1`, the IC50 turned out to be 39.9 µM.
Turning to `Cc1ccc(S(=O)(=O)NCCCOc2ccc(COc3cnc(N)nc3N)cc2)cc1`, the IC50 was 4.43 µM.
Take `COc1cc(COc2cnc(N)nc2N)ccc1OCCCNS(=O)(=O)c1ccc(C)cc1`: the IC50 was found to be 4.53 µM.
For the compound `Nc1ncc(Cc2ccc3ccccc3c2)c(N)n1`, the IC50 was found to be 61.2 µM.
On the same count and under the same terms, the result for `Nc1ncc(Cc2cccc3ccccc23)c(N)n1` reads 29.4 µM.

Tested on in the next assay: not listed separately
In words: Inhibitory activity against dihydropteroic acid synthase (SYN) from candida albicans. Particulars: read-out: I50. The essentials:
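Partially purified SYN extract was prepared from C. albicans ATCC 11651 and incubated with sulfones at pH 8.4. Periodic samples were quenched with trichloroacetic acid, and folate formed was quantified by bioassay with folate-requiring Streptococcus faecium. I50 is the concentration giving a 50% decrease in dihydropteroic acid production versus the uninhibited control.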
Take `Nc1ccc(S(=O)(=O)c2ccc(Cl)cc2)cc1`: the IC50 amounted to 14.3 µM.

For the origin of these results see ChEMBL document CHEMBL1139439, “Folate-synthesizing enzyme system as target for development of inhibitors and inhibitor combinations against Candida albicans-synthesis and biological activity of new 2,4-diaminopyrimidines and 4'-substituted 4-aminodiphenyl sulfones” (J Med Chem, 2004).
